Reference: ChEMBL document CHEMBL1128174, “Enhanced D1 affinity in a series of piperazine ring substituted 1-piperazino-3-arylindans with potential atypical antipsychotic activity” (J Med Chem, 1995)

Columns and labels:
[1] = species on record: Rattus norvegicus; assay: In vitro inhibition of [3H]NE uptake in rat occipital lobe (plus temporal cortex) homogenates.; type: functional
[2] = species on record: Rattus norvegicus; assay: In vitro inhibition of [3H]5-HT uptake in rat brain (minus pons, medulla oblongata and cerebellum) homogenates.; type: functional
[3] = molecular target: D(1A) dopamine receptor (Rattus norvegicus, UniProt P18901); assay: Binding affinity for dopamine receptor D1, activity is expressed as IC50 values.
[4] = species on record: Rattus norvegicus; assay: In vitro inhibition of [3H]dopamine uptake in rat corpus striatum homogenates.; type: functional
[5] = species on record: Rattus norvegicus; assay: Cataleptogenic effect in rats; type: functional
Outline: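 Rats scored on a vertical wire grid hourly 1–6 h after dosing; catalepsy counted when immobility lasted at least 15 s.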

[6] = species on record: Mus musculus; assay: Antagonism of methyl phenidate-induced gnawing behavior in mice; type: functional
Outline: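 Test compound given ip (or sc) 2 h before methyl phenidate (60 mg/kg); mice housed in pairs on corrugated cardboard in gnawing cages, 5–9 pairs per dose.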

[7] = molecular target: 5-hydroxytryptamine receptor 2A (Rattus norvegicus, UniProt P14842); assay: Binding affinity for 5-hydroxytryptamine 2A receptor, activity is expressed as IC50 values.
[8] = molecular target: D(2) dopamine receptor (Rattus norvegicus, UniProt P61169); assay: Binding affinity against dopamine receptor D2
[9] = Rattus norvegicus, read-out: ED50

Chain of 5-hydroxytryptamine receptor 2A (P14842 whole entry): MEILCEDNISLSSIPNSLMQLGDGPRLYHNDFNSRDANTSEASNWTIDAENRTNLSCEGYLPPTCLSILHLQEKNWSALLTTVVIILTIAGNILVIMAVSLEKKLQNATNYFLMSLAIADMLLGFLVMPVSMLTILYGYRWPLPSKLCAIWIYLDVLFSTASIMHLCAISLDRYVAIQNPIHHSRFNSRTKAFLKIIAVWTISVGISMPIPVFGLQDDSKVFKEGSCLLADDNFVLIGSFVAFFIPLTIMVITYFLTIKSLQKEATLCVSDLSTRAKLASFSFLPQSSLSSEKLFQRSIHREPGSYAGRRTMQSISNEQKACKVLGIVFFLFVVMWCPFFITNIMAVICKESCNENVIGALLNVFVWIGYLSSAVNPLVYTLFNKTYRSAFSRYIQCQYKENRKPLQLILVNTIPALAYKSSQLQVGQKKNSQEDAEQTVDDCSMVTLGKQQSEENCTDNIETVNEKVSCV
Chain of D(1A) dopamine receptor (P18901 whole entry): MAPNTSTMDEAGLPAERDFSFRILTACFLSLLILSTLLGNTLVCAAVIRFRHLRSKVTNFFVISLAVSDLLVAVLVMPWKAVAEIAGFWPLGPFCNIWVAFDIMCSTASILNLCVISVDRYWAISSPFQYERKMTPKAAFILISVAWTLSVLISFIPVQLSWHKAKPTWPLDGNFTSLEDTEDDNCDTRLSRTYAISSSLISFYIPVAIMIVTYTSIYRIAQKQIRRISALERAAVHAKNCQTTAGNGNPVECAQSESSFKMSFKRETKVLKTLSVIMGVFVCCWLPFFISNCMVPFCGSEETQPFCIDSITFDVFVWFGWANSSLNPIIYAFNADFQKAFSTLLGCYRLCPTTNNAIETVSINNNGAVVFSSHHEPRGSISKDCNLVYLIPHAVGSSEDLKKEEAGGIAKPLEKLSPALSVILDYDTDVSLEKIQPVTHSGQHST
Chain of D(2) dopamine receptor (P61169 whole entry): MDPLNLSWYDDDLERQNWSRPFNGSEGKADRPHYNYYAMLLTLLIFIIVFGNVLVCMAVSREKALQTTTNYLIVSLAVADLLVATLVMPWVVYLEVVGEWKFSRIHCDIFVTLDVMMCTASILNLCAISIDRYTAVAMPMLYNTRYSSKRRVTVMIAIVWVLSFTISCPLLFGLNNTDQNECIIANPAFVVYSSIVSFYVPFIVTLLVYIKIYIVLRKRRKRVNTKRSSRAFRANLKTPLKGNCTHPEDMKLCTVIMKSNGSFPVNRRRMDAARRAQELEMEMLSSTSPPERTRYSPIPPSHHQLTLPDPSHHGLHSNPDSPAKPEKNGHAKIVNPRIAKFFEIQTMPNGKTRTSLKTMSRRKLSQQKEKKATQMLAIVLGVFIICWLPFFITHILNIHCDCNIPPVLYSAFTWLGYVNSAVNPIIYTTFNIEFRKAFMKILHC

| Structure (SMILES) | IC50 [3] | ED50 [5, 9] | ED50 ([6]; Mus musculus, read-out: ED50) | IC50 [8] | further results |
| --- | --- | --- | --- | --- | --- |
| CC(C)N1CCN(C2CC(c3ccc(F)cc3)c3ccc(Cl)cc32)CC1(C)C (single isomer, unassigned; (+)) | 52 nM |  |  |  | IC50 [1]: 100 nM; IC50 [2]: 2600 nM; IC50 [4]: 20 nM |
| CN1CCN(C2CC(c3ccccc3)c3ccccc32)CC1(C)C (centres undefined) |  | > 36 µmol/kg | > 36 µmol/kg |  |  |
| CN1CCN(C2CC(c3ccc(F)cc3)c3ccc(Cl)cc32)CC1(C)C (stereo in doubt; (-)-28) | 0.68 nM |  | 0.48 µmol/kg |  | IC50 [1]: 6500 nM; ED50 [5]: 9.8 µM/kg; IC50 [2]: 7200 nM; IC50 [7]: 1.1 nM; IC50 [4]: 3200 nM |
| CN1CCN(C2CC(c3ccc(F)cc3)c3ccc(Cl)cc32)CC12CCCCC2 (centres undefined) |  |  | > 80 µmol/kg |  |  |
| CN1CCN(C2CC(c3ccc(F)cc3)c3cccc(Cl)c32)CC1(C)C (centres undefined) |  | > 41 µmol/kg | > 41 µmol/kg |  |  |
| Cc1ccc2c(c1)C(N1CCN(CCO)CC1)CC2c1ccc(F)cc1 (centres undefined) | 51 nM |  |  | 23 nM |  |
| CN1CCN(C2CC(c3ccc(F)cc3)c3ccc(F)cc32)CC1(C)C (stereo in doubt; (+)-40) | 88 nM |  |  | 1500 nM | IC50 [1]: 20 nM; IC50 [2]: 3700 nM; IC50 [7]: 360 nM; IC50 [4]: 7.1 nM |
| CC1CN(C2CC(c3ccc(F)cc3)c3ccc(Cl)cc32)CCN1C (centres undefined) |  | 9.3 µmol/kg | 0.27 µmol/kg |  |  |
| OCCN1CCN(C2CC(c3ccc(F)cc3)c3cccc(Cl)c32)CC1 (centres undefined) | 130 nM |  |  |  |  |
| CN1CCN(C2CC(c3ccc(F)cc3)c3ccc(Cl)cc32)CC1(C)C (stereo in doubt; 28) | 1.3 nM |  |  |  | ED50 [5]: 25 µM/kg; IC50 [7]: 2.1 nM; ED50 [6]: 0.65 µM/kg |
| Cc1ccc2c(c1)C(N1CCN(C)CC1)CC2c1ccc(F)cc1 (centres undefined) | 38 nM |  |  | 13 nM |  |
| CN1CCN(C2CC(c3ccc(F)cc3)c3ccc(Cl)cc32)CC12CCC2 (centres undefined) |  | 69 µmol/kg | 1 µmol/kg |  |  |
| CN1CCN(C2=Nc3cc(Cl)ccc3Nc3ccccc32)CC1 [CLOZAPINE] |  | > 120 µmol/kg | 98 µmol/kg |  |  |
| CC1CN(C2CC(c3ccc(F)cc3)c3ccc(Cl)cc32)CC(C)N1C (centres undefined) | 13 nM | > 36 µmol/kg | 53 µmol/kg | 120 nM |  |
| CC1(C)CN(C2CC(c3ccc(F)cc3)c3ccc(Cl)cc32)CCN1CCO (centres undefined) |  | 3.7 µmol/kg | 0.34 µmol/kg |  |  |
| CN1CCN(C2CC(c3ccc(F)cc3)c3ccc(C(F)(F)F)cc32)CC1(C)C (centres undefined) |  | 5.2 µmol/kg | 0.99 µmol/kg |  |  |
| Fc1ccc(C2CC(N3CCN4CCCCC4C3)c3cc(Cl)ccc32)cc1 (centres undefined) |  | 4.1 µmol/kg | 14 µmol/kg |  |  |
| CC(C)N1CCN(C2CC(c3ccc(F)cc3)c3ccc(Cl)cc32)CC1(C)C (stereo in doubt; 29) | 0.82 nM | 6.9 µmol/kg |  |  | ED50 [6]: 1.6 µM/kg |
| CN1CCN(C2CC(c3ccc(F)cc3)c3ccc(Cl)cc32)CC12CCCC2 (stereo in doubt; (-)-34) | 0.96 nM |  |  |  | ED50 [5]: 31 µM/kg; ED50 [6]: 1.2 µM/kg |
| CN1CCN(C2CC(c3ccc(F)cc3)c3ccccc32)CC1(C)C (single isomer, unassigned; (+)) | 250 nM |  |  | 4900 nM | IC50 [1]: 76 nM; IC50 ([2]; Rattus norvegicus): 5200 nM; IC50 [7]: 650 nM; IC50 [4]: 25 nM |
| CCC1(CC)CN(C2CC(c3ccc(F)cc3)c3ccc(Cl)cc32)CCN1C (centres undefined) |  | > 20 µmol/kg | > 81 µmol/kg |  |  |
| OCCN1CCN(C2CC(c3ccc(F)cc3)c3ccc(F)cc32)CC1 (centres undefined) | 16 nM |  |  | 82 nM |  |
| CN1CCN(C2CC(c3ccccc3F)c3ccc(Cl)cc32)CC1(C)C (centres undefined) |  | > 33 µmol/kg | 34 µmol/kg |  |  |
| OCCN1CCN(C2CC(c3ccc(F)cc3)c3ccc(Cl)cc32)CC12CCCC2 (stereo in doubt; 35) | 1.9 nM |  |  | 13 nM | ED50 [5]: 14 µM/kg; ED50 [6]: 1.6 µM/kg |
| CN1CCN(C2CC(c3ccccc3)c3ccc(Cl)cc32)CC1 (centres undefined) | 16 nM |  |  | 61 nM |  |
| CC1(C)CN(C2CC(c3ccc(F)cc3)c3ccc(Cl)cc32)CCN1CCCO (centres undefined) | 1.1 nM | < 17 µmol/kg |  | 21 nM |  |
